bIAP inh – bovine intestinal alkaline phosphatase inhibitors, primary screen, selectivity assay for TNAP inhibitor project, biochemical, bovine IAP, CDP-star luminescence; 190,000 tested, under 10 active; AID 1019, 2008; alkaline phosphatase, intestinal [Bos taurus]; inhibition, % at 20 µM; purified bovine IAP, 30 min;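 active = over 50% inhibition of intestinal alkaline phosphatase at 20 µM in the single-dose screen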
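System: Purified bovine intestinal alkaline phosphatase (IAP) enzyme | Input: IAP diluted 1/65,000,000 in the well | Also added: CDP-star chemiluminescent phosphatase substrate, 30 µM final | Dosing: 20 µM single dose | Times: Enzyme reaction for 30 min at room temperature | Detection: Luminescence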
mIAP inh – inhibitors of mouse IAP, primary screen, biochemical, luminescence, uHTS; intestinal alkaline phosphatase [Mus musculus]; purified mouse IAP, CDP-Star luminescence, 30 min; inhibition, % at 10 µM; 330,000 compounds, 0.2% hits;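 active = inhibition of at least 40% at 10 µM in the primary screen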
mIAP activ – activators of mouse IAP, primary screen, biochemical, luminescence, uHTS. intestinal alkaline phosphatase [Mus musculus]. muIAP, CDP-Star luminescence, 30 min; active compounds read high; 1 = vehicle-only enzyme signal, 0 = enzyme-free wells. activation factor at 10 µM. 330,000 compounds, 0.24% hits;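 active = activation factor of at least 2 at 20 µM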
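Assay system: mouse IAP enzyme; Reagent: CDP-Star chemiluminescent phosphatase substrate; Compound: DMSO-dissolved test compounds; Incubation: 30 min, room temperature; Technique: luminescence from enzymatic CDP-Star hydrolysis; Controls: DMSO-only wells and no-enzyme negative control.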
hIAP block – human IAP inhibitors, primary screen, biochemical, luminescence, uHTS; purified IAP, CDP-Star luminescence, 30 min; 330,000 compounds, 0.12% hits; inhibition, % at 10 µM;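 active = inhibition reaching a set limit with compound at 10 µM in the primary screen, cut at about 35% in these data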
Target sequence (P09923 whole entry, looked up): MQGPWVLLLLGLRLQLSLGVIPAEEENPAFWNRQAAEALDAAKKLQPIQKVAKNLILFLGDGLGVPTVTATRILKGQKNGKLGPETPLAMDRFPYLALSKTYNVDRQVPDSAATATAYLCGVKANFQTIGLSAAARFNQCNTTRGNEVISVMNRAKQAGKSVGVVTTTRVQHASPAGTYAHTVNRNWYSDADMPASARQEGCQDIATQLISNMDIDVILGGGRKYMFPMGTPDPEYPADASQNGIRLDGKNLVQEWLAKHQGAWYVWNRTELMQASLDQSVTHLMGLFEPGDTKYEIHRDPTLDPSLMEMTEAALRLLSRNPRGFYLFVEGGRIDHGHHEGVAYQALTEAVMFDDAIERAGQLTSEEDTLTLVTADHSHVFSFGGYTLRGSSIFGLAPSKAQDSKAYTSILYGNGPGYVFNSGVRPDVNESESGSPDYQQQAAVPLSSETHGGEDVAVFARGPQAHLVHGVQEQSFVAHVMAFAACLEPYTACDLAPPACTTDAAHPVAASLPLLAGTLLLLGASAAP
hIAP act – human IAP activators, primary screen, biochemical, luminescence, uHTS. Intestinal-type alkaline phosphatase (Homo sapiens), P09923. purified human IAP, CDP-Star luminescence, 30 min; active compounds read high; 1 = vehicle-only enzyme, 0 = enzyme-free background. activation factor at 10 µM. 330,000 compounds, 0.16% hits;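 active = activation factor of the enzyme at least 2-fold when tested at 20 µM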
bIAP act – bovine intestinal alkaline phosphatase activators, primary screen, biochemical, bovine IAP, CDP-star luminescence; 200,000 compounds, 0.17% hits; activation factor at 20 µM; purified bovine IAP, 30 min; active compounds read high; fold of DMSO-control signal, blank-subtracted; AID 1016, 2008; alkaline phosphatase, intestinal [Bos taurus];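 active = activation factor of 2 or more at 20 µM, a signal rise over negative controls twice the positive control's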
mIAP inh confirm – inhibitors of mouse IAP, confirmation, biochemical, luminescence, single concentration; inhibition, % at 10 µM; AID 434971, 2010; 11,000 compounds, 4.7% hits; purified mouse IAP, CDP-Star luminescence, 30 min; shares compounds with mIAP inh;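 active = inhibition of at least 40% at 10 µM in either of the two replicates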
Numbers stand for hits; . = inactive; / = not tested or not shown. The list is not random: actives were taken first. Their share in the collection is about 0.79%.

SMILES	bIAP inh	mIAP inh	mIAP activ	hIAP block	hIAP act	bIAP act	mIAP inh confirm
Cc1nn(Cc2c(Cl)cccc2Cl)c(C)c1NC(=O)c1cn(-c2ccccc2)nc1-c1ccccc1	.	.	2.5	.	.	.	.
C=CCC(NC(C)c1ccccc1)c1ccco1 (configuration not stated)	.	.	.	.	.	.	/
O=C(Cc1ccccc1F)Nc1ccc(S(=O)(=O)Nc2ncccn2)cc1	/	.	.	.	.	/	/
Cc1cc(NC(=O)c2ccc(N3C(=O)CCC3=O)cc2)no1	.	.	.	.	.	.	/
COC(=O)CC1COc2ccccc2N1C(=O)/C=C/c1ccccc1 (configuration not stated)	/	.	.	.	.	/	/
Cc1cc(C)c(O)c(-c2cc(C(=O)NCCc3ccc(S(N)(=O)=O)cc3)[nH]n2)c1	/	.	.	.	.	/	/
COc1cccc(/C=N/N=C(\N)c2nonc2N)c1O	.	.	.	.	.	.	/
Cc1ccc(C(=O)Nc2nc(-c3ccco3)c(-c3ccco3)s2)o1	/	64	.	.	.	/	68
C#CCOCCOCCOCCNc1nc(N2CCN(C(=O)CCCCCCCCCCNC(=O)[C@H](CO)n3cc(CCCSC)nn3)CC2)nc(N2CCN(C(=O)CCCCCCCCCCNC(=O)[C@H](CCCCN)n3cc(C[C@@H](C)CC)nn3)CC2)n1	/	.	2.3	.	.	/	.
O=C(N/N=C/c1ccc(O)cc1)c1cc(C2CC2)[nH]n1	/	.	.	.	.	/	/
CCCCCCC(NC(=O)c1ccc(C)cc1)C(=O)O (configuration not stated)	/	.	.	/	/	/	/
COc1cc(NS(=O)(=O)c2ccc(NC(=S)NC(=O)/C=C/c3ccco3)cc2)ncn1	.	42	.	.	.	.	64
COc1ccc(CN2C3CCCC2CC(NC(=O)Nc2ccccc2C)C3)cc1 (configuration not stated)	.	.	2.98	.	.	.	.
Cc1cc(-c2n[nH]c(=S)n2/N=C/C=C/c2ccco2)n[nH]1	/	49	.	.	.	/	54
Cc1cc(NC(=O)Nc2cccc(Cl)c2)n(-c2ccccc2)n1	/	.	3.04	.	.	/	.
NS(=O)(=O)c1cc(C(=O)N=Nc2c(O)[nH]c3ccccc23)ccc1Cl	/	46.5	.	.	.	/	48.0
C[C@H](CO)N1C[C@H](C)[C@@H](CN(C)S(=O)(=O)c2ccccc2)Oc2ccc(NC(=O)Nc3ccccc3)cc2C1=O	/	.	3.16	.	.	/	.
S=c1[nH]nc(-c2n[nH]c3c2CCC3)n1/N=C/C=C/c1ccco1	/	50	.	.	.	/	42
O=C(NCCCN1CCc2ccccc2C1)Nc1ccc(Cl)cc1	.	.	.	.	.	.	/
CC(C)(C)c1ccc(C(=O)Nc2ncn[nH]2)cc1	.	.	.	.	.	.	/
CC(C)c1ccc(OCC(=O)NNC(=S)NC(=O)C2CC2)cc1	/	.	.	.	.	/	/
COc1ccc(Cl)cc1NC(=O)CN(C)C(=O)Cn1cnc2c1c(=O)n(C)c(=O)n2C	/	.	.	.	.	/	/
O=C1CC(=O)N(Cc2ccco2)C(=O)N1	.	48.1	.	.	.	.	52.7
Oc1ccc(/C=N/Nc2cc(N3CCOCC3)nc(N3CCOCC3)n2)cc1O	.	42	.	.	.	.	63
COc1cc(/C=N/NC(=O)c2cccc(C)c2)ccc1OCC(=O)Nc1ccccc1	/	.	.	.	.	/	/
SMILES	bIAP inh	mIAP inh	mIAP activ	hIAP block	hIAP act	bIAP act	mIAP inh confirm
CC(C)(C)c1nnc2sc(SCC(=O)N3CCCCC3)nn2c1=O	/	.	.	.	.	/	/
O=C(NN1C(=O)/C(=C/c2cccc(O)c2)SC1=S)c1ccccc1O	/	.	.	.	.	/	/
CC(Cc1ccc(O)c(O)c1)C(C)Cc1ccc(O)c(O)c1 (configuration not stated)	/	58.3	.	.	.	/	50.6
Cc1ccc(C(=O)Nc2nnc(CC(=O)N/N=C/c3ccc(O)c(O)c3)s2)cc1	/	57.5	.	.	.	/	78.6
O=C(NCCOc1ccccc1F)C1CC(=O)N(c2ccc3c(c2)OCCO3)C1 (configuration not stated)	/	.	.	.	.	/	/
Cc1ccccc1NC(=O)CSc1nnnn1C	.	.	.	.	.	.	/
O=C(Nc1ccc(Cl)c(Cl)c1)Nc1cc(C(=O)N2CCOCC2)ccc1N1CCCCC1	/	.	10	.	.	/	.
CC1CC(=O)c2c(cc3c(-c4c(O)cc(O)c5c(O)c6c(cc45)OC(C)CC6=O)c(O)cc(O)c3c2O)O1 (configuration not stated)	.	41.7	.	.	.	.	67.6
Cn1cc(C(=O)NCc2cccs2)c(=O)c2cc(S(=O)(=O)N3CCCC3)ccc21	.	/	/	/	/	.	/
C=C1c2cccc(O)c2C(=O)C2C(=O)[C@]3(O)C(=O)C(C(N)=O)C(=O)[C@@H](N(C)C)[C@@H]3[C@@H](O)[C@H]12 (some centres not stated)	/	48.8	.	.	.	/	48.0
C#CCOCCOCCOCCNc1nc(N2CCN(C(=O)CCCCCCCCCCNC(=O)Cn3cc(C[C@@H](C)O)nn3)CC2)nc(N2CCN(C(=O)CCCCCCCCCCNC(=O)[C@H](CCCCN)n3cc(C[C@@H](C)CC)nn3)CC2)n1	/	.	2.7	.	.	/	.
c1ccc(-n2ncc3c2ncn2nnnc32)cc1	.	.	.	.	.	.	/
CSCC[C@H](NC(=O)C1CCN(S(=O)(=O)c2ccc(C)cc2C)CC1)c1nc2ccccc2[nH]1	/	.	2.6	.	.	/	.
Cc1ccccc1-c1n[nH]c(=S)n1/N=C/C=C/c1ccco1	/	44	.	.	.	/	50
CCOC(=O)c1ccc(N2CCN(c3ccccc3F)CC2)c(NC(=O)Nc2cccc(OC)c2)c1	.	.	8.55	.	.	.	.
COc1cccc(NC(=O)N(C2CCCCC2)C(C)c2cccs2)c1 (configuration not stated)	.	.	.	.	.	.	/

Assay outcomes: PubChem, Sanford-Burnham Center for Chemical Genomics
